Assay outcomes as filed in PubChem BioAssay.
p97 inhibitor – blocks human p97 ATPase activity | recombinant p97 ATPase, Kinase-Glo ATP luminescence, 3 h | inhibition, % at 8 µM | actives 0.42% (n = 220,000) | AID 1481; in the data active means inhibition above about 15%;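 further: 0% = DMSO vehicle and 100% = wells lacking enzyme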
Target sequence (P55072 whole entry, looked up): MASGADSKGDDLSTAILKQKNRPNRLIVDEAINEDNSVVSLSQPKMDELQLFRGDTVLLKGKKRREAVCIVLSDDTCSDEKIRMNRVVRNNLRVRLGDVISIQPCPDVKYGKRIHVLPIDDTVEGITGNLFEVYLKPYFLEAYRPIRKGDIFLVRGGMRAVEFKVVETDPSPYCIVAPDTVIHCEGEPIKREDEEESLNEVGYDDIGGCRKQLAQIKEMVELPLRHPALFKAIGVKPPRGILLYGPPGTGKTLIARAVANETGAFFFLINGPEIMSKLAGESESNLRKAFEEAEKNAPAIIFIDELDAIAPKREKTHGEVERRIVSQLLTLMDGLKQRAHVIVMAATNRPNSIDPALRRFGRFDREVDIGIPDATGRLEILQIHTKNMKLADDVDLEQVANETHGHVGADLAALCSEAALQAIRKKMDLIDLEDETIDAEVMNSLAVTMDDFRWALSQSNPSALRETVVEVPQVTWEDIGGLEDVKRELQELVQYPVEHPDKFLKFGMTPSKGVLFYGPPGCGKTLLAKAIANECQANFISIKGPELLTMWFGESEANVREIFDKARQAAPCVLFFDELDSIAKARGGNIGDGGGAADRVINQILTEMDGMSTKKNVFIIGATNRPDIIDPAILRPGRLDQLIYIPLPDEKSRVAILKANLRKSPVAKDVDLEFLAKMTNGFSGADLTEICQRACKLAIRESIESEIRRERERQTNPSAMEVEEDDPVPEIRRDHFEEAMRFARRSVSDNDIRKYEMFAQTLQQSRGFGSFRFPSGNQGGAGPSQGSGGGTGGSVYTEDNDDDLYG
M18AAP inhibitor – PfM18AAP enzyme inhibition; recombinant PfM18AAP, H-Glu-NHMec fluorogenic cleavage; inhibition, % at 7.35 µM; actives 1.2% (n = 290,000); AID 1822;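 active means inhibition above the campaign mean inhibition over all tested compounds plus 3 SD, cut at about 28% in these data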;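 further: 0% = plate median of test compound wells and 100% = 2 mM ZnCl2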
UPR CHOP act – apoptotic UPR (CHOP) activation. activation, % at 10 µM. actives 0.34% (n = 330,000). CHO-CHOP luciferase reporter, luminescence; percent of tunicamycin response over DMSO baseline. AID 449763;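 active means at 10 µM dose, activation of 40% or more, normalized to positive control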;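 further: 100% = tunicamycin at 10 µg/mL and 0% = DMSO alone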
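System: CHO-CHOP luciferase reporter cell line | Buffer or medium: F12 medium containing 10% fetal bovine serum | Doses: One dose, 10 µM in 0.5% DMSO | Times: 6 h compound exposure at 37 °C after overnight seeding | Signal: Luciferase luminescence | Read-out: % activation vs tunicamycin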
CHOP inhibitor – inhibitors of CHOP induction in ER stress response | CHO-K1 CHOP-promoter luciferase, tunicamycin-induced, 15-18 h | inhibition, % at 10 µM | actives 3.8% (n = 220,000) | AID 2732;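 active means compounds that reduced the stress-induced luciferase reporter signal by more than about 70% of percent inhibition, limit read from the data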;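 further: 0% = tunicamycin plus vehicle and 100% = wells without tunicamycin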
UPR XBP1 act – activators of adaptive arm of unfolded protein response (XBP1); activation, % at 20 µM; actives 0.33% (n = 330,000); CHO-XBP1 luciferase reporter, IRE1-XBP1 UPR activation, luminescence; percent of tunicamycin response, DMSO as zero;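 active means versus positive control, 20 µM dose yields 30% or more activation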;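 further: 100% = tunicamycin at 10 µg/mL and 0% = DMSO only wells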
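Material: CHO cell line with stable XBP1 luciferase reporter; buffer or medium: F12 medium containing 10% fetal bovine serum; compound: single point, 20 µM final compound, 1% DMSO; incubation: 6 h treatment, 37 °C; measured by: glow luminescence from Steady-Glo reagent; evaluation: activation, % of tunicamycin; control set: tunicamycin high, DMSO low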
HCV NS3 hel inh – blocks Hepatitis C virus NS3 helicase unwinding; NS3 helicase DNA unwinding, Cy5 molecular beacon fluorescence; inhibition, % at 10.9 µM; actives 0.56% (n = 290,000); AID 1800;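 active means inhibition above the mean of all tested compounds plus 3 SD, set per campaign, cut at about 35% in these data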;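 further: 0% = DMSO wells and 100% = thioflavine S control wells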
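assay system = NS3 helicase fragment of HCV | buffer or medium = MOPS pH 6.5, MgCl2, DTT, Tween20, BSA | timing = 60 min unwinding reaction at 25 °C after ATP addition | signal = Cy5 beacon fluorescence read at start and 1 h | read-out basis = % inhibition of unwinding | control set = low DMSO, high thioflavine S at 110 µM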
An asterisk follows results filed as active; / = no result given. Only some compounds are listed: those with a hit (about 4.5% of all), similar ones and a draw of the others.

SMILES	p97 inhibitor	M18AAP inhibitor	UPR CHOP act	CHOP inhibitor	UPR XBP1 act	HCV NS3 hel inh
Cc1[nH][nH]c(=O)c1C(c1ccc(-c2ccc(F)cc2)o1)c1c(C)[nH][nH]c1=O	9	14	5	-68	1	11
N#Cc1ccc(CN(c2ccncc2)S(=O)(=O)c2ccccc2)cc1	/	-5	-1	/	-1	-1
COc1cccc(-c2ccc(C#N)c(OC(=O)c3ccc(Cl)cc3)n2)c1	-1	-3	-1	80*	-8	0
O=C(Nc1nncs1)C1CC(=O)N(C2CCCC2)C1 (stereo unspecified)	/	-3	-1	/	-3	7
COc1cc(C)c(Cl)cc1S(=O)(=O)N1CCSC1	/	-7	0	/	-2	-16
CN1CSC2=C(C#N)C(c3cccc(OCc4ccccc4)c3)CC(=O)N2C1 (stereo unspecified)	0	19	-1	3	0	22
O=c1c2[nH]c3ccccc3c2ncn1CCN1CCNCC1	-1	-7	-1	89*	-1	9
Oc1cccc(C(=S)N2CCC(Cc3ccccc3)CC2)c1	/	27	3	/	-3	-10
Cc1cccc(NS(=O)(=O)c2cc(NC(=O)CC(=O)c3ccc([N+](=O)[O-])cc3)ccc2C)c1	4	-2	/	93*	/	9
CCN(CC)CCNC(=O)c1ccc(NC(=O)C2CC(=O)N(c3ccc4c(c3)OCCO4)C2)cc1 (stereo unspecified)	/	/	1	/	0	/
CCc1cccc(NC(=O)CCNS(=O)(=O)c2ccc3c(c2)oc(=O)n3C)c1	/	-1	0	/	-3	-3
O=C(NNc1cccc(Cl)n1)C(F)(F)F	4	27	4	-12	2	8
O=C1c2cccc3cccc(c23)C(=O)N1c1ccc2ncccc2c1	0	2	-2	89*	0	5
CN(CC(=O)Nc1ccccc1Br)C(=O)CNC(=O)c1cccs1	/	/	0	/	-2	/
Cc1ccc(NC(=O)CCCC2CCCCC2)c(O)c1	/	-4	6	/	-2	2
Cc1ccc(-c2cc(C(F)F)nc(NCC3CCCO3)n2)cc1 (stereo unspecified)	0	5	1	86*	11	-4
CCc1ccc(C(=O)CSc2ncn[nH]2)cc1	0	28*	5	-5	3	1
COc1ccc(C(=O)/C=C2/C(=O)Nc3ccccc32)cc1OC	/	9	48*	/	-2	5
COc1ccc2cc(C(c3nnnn3CCc3ccccc3)N3CCCC(C)C3)c(=O)[nH]c2c1 (stereo unspecified)	5	5	-2	87*	-4	-8
Cc1ccnc2nc(C(=O)OCC(=O)Nc3ccc4c(c3)OCCO4)nn12	/	/	-1	/	-2	/
COc1ccc(N(CC(=O)N/N=C/c2ccc(C(=O)O)cc2)S(=O)(=O)c2ccc(NC(C)=O)cc2)cc1	/	-6	1	/	1	10
O=C(Nc1ccc(O)c2c(=O)cc(-c3ccccc3Cl)oc12)c1ccc(Cl)c(Cl)c1	/	/	8	94*	16	/
COC(=O)c1cc(S(=O)(=O)N2CCCCCC2)cn1C	/	1	-1	/	1	-11
Nc1c(C(=O)N2CCOCC2)sc2nc3c(cc12)CCCC3	/	31*	-5	/	-13	5
Cc1c(C)n(CC(O)CNc2ccccc2)c2ccccc12 (stereo unspecified)	0	12	0	90*	-4	-4
SMILES	p97 inhibitor	M18AAP inhibitor	UPR CHOP act	CHOP inhibitor	UPR XBP1 act	HCV NS3 hel inh
COc1cc(CNc2nc(C)c([N+](=O)[O-])c(C)c2C#N)cc(OC)c1OC	2	-8	-1	79*	-1	5
CC(C)(C)NC(=O)NC(=O)COC(=O)COc1ccc2c(c1)CCC2	4	-2	-1	85*	-2	-2
CN1C(=O)CSC1=NC12CC3CC(CC(C3)C1)C2	-1	-5	0	73*	-4	5
Cc1ccc(C(=O)CC(=O)COc2ccc(Cl)cc2)cc1	7	9	0	93*	-2	1
Cc1ccc2cc3cc(C(=O)N4CCN(Cc5ccccc5)CC4)sc3nc2c1	-1	0	1	74*	-2	11
O=C(NNC(=S)Nc1ccccc1)C1CC1	0	6	1	-13	1	-4
CCOc1ccc(-c2nc(N)ncc2-c2ccccc2)c(O)c1	3	-7	1	91*	2	-20
CCOc1ccccc1N(C)C(=O)c1ccc2c(=O)n3c(nc2c1)CCCCC3	/	-5	3	/	5	1
O=C(Nc1ccc2c(c1)OCO2)Nc1ccc(Cl)cc1Cl	-1	-2	3	91*	4	-3
CCOc1ccc(N/C=C/C(=O)c2ccccc2)c([N+](=O)[O-])c1	-15	-2	-7	87*	-3	0
O=C(O/N=C1\C(=O)N(c2ccccc2)c2ccccc21)C1CC1	2	6	0	73*	0	9
O=C(COC(=O)Cc1cccs1)NCc1ccc(F)cc1	/	5	0	/	1	0
Cc1ccc2nc(Cl)c(/C=N/NC(=O)[C@H]3C[C@@H]3c3ccccc3)cc2c1	4	7	1	74*	3	-1
Cc1ccc(C(=O)CSc2nc3ccccc3c(=O)[nH]2)cc1C	6	-10	0	-9	1	-10
Nc1c(C(=O)Nc2ccc(Cl)c(Cl)c2)sc2nc(-c3cccnc3)ccc12	-2	11	0	-5	-2	15
O=C(N/N=C/c1c(O)ccc2ccccc12)c1cccc(C(F)(F)F)c1	-4	5	3	78*	1	10
C=C1C(=O)[C@@]23[C@H](O)C[C@@H]4C(C)(C)CC[C@H](O)[C@@]4(C)[C@@H]2CC[C@@H]1[C@H]3O	4	-12	5	98*	-8	-1
O=C(Nc1ccccc1C(=O)O)c1cc(S(=O)(=O)NCc2ccccc2)ccc1Cl	/	3	0	/	-3	2
O=C(CCS(=O)(=O)c1ccccc1)NC12CC3CC(CC(C3)C1)C2	-3	1	3	74*	-1	4
Cc1nn(-c2nc3ccccc3[nH]2)c(=O)c2ccccc12	-119	12	/	98*	/	-5
C=C[C@@H]1c2cccc(C)c2N(S(=O)(=O)c2ccc(C)cc2)[C@H](c2ccc(OC(C)=O)cc2)C1(C#N)C#N	/	/	2	/	1	/
Cc1coc2c1c(C)cc1oc(=O)c(CC(=O)N[C@@H](CC(C)C)C(=O)O)c(C)c12	/	-3	1	/	-1	18
Clc1ccc(-c2nc3ccccc3nc2-c2ccccc2)cc1	5	-2	1	74*	2	-5
Cc1cc(C)nc(NS(=O)(=O)c2ccc(NC(=O)CCC3COc4ccccc4O3)cc2)n1 (stereo unspecified)	2	2	-4	77*	0	20
